Converted amounts (≈) assume the structure as drawn.
Experiments:
Staphylococcus aureus [1] = assay: Antibacterial activity against hospital-associated methicillin-resistant Staphylococcus aureus COL after 20 hrs by CLSI microdilution assay; assay type: functional
Staphylococcus aureus [2] = assay: Bactericidal activity against methicillin-susceptible Staphylococcus aureus ATCC 29213 preincubated for 20 hrs followed by agar plating and measured after 18 to 20 hrs; assay type: functional
Method in brief: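 Broth microdilution per CLSI guideline. Compounds diluted 2-fold in MHB from 100 mM DMSO stocks. Inoculum ~10^5 CFU/mL final, from overnight TSB culture diluted in PBS. Plates incubated at 37 °C. Wells without growth by optical density spread on TSA and incubated at 37 °C. MBC is the lowest concentration giving no colonies. At least triplicate.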

A549 = assay: Cytotoxicity against human A549 cells after 24 to 48 hrs by fluorescence-based assay; assay type: cell-based
Method in brief: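 A549 cells, ~10^4 per well in DMEM, given 2-fold serial dilutions of compound (DMSO stock diluted in DMEM). Incubated at 37 °C, 5% CO2. PrestoBlue added for 1 h, then fluorescence read at excitation 535 nm and emission 610 nm as a measure of viable cells.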

Staphylococcus aureus [3] = assay: Bactericidal activity against methicillin-resistant Staphylococcus aureus USA300 preincubated for 20 hrs followed by agar plating and measured after 18 to 20 hrs; assay type: functional
Method in brief: (§1)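 MBC taken from broth microdilution (final about 10^5 CFU/mL, Mueller-Hinton broth, 37 °C for 20 h). Clear wells (basal optical density) were spread on TSA plates and incubated at 37 °C for 18–20 h. The lowest concentration giving no colonies is reported. At least triplicate.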

Staphylococcus aureus [4] = assay: Antibacterial activity against methicillin-resistant Staphylococcus aureus USA300 after 20 hrs by CLSI microdilution assay; assay type: functional; details: USA300, 20 h
Staphylococcus aureus [5] = assay: Antibacterial activity against methicillin-resistant Staphylococcus aureus USA300 at 5 ug after 18 to 20 hrs by CLSI disk diffusion assay; assay type: functional; details: read-out: DIZ
Method in brief: (§2)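 Disk diffusion on 4 mm Mueller-Hinton agar swabbed with about 10^8 CFU/mL suspension in PBS; 6 mm paper disk loaded with 5 µg compound in DMSO; 37 °C ambient air for 18–20 h; diameter of the complete inhibition zone measured in mm with callipers from the plate back; at least three independent experiments, mean with standard error; 6 mm means no inhibition.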

Staphylococcus aureus [6] = assay: Antibacterial activity against methicillin-susceptible Staphylococcus aureus ATCC 25923 at 5 ug after 18 to 20 hrs by CLSI disk diffusion assay; assay type: functional; details: read-out: DIZ
Method in brief: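 Mueller-Hinton agar, 4 mm deep, swabbed with PBS-diluted overnight TSB culture (~10^8 CFU/mL). Paper disk (6 mm) loaded with compound in DMSO, incubated 37 °C in ambient air. Complete inhibition zone diameter read from plate back with callipers; 6 mm means no inhibition. At least three independent experiments, mean with standard error.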

Staphylococcus aureus [7] = assay: Antibacterial activity against hospital-associated methicillin-resistant Staphylococcus aureus COL at 5 ug after 18 to 20 hrs by CLSI disk diffusion assay; assay type: functional; details: read-out: DIZ; method in brief: as §2
Staphylococcus aureus [8] = assay: Bactericidal activity against hospital-associated methicillin-resistant Staphylococcus aureus COL preincubated for 20 hrs followed by agar plating and measured after 18 to 20 hrs; assay type: functional; method in brief: as §1
Staphylococcus aureus [9] = assay: Antibacterial activity against methicillin-susceptible Staphylococcus aureus ATCC 29213 after 20 hrs by CLSI microdilution assay; assay type: functional; details: ATCC 29213, 20 h
Staphylococcus aureus [10] = assay: Potentiation of sulfamethoxazole-mediated antibacterial activity against methicillin-resistant Staphylococcus aureus USA300 assessed as sulfamethoxazole MIC after 20 hrs by CLSI microdilution assay (reference value: 100 microg/ml); assay type: functional; details: USA300, 20 h
Staphylococcus aureus [11] = assay: Synergistic antibacterial activity against hospital-associated methicillin-resistant Staphylococcus aureus COL in presence of sulfamethoxazole after 20 hrs by broth microdilution-based checkerboard titration assay; assay type: functional
Staphylococcus aureus [12] = assay: Synergistic antibacterial activity against methicillin-susceptible Staphylococcus aureus ATCC 29213 assessed as fractional inhibitory concentration index in presence of sulfamethoxazole after 18 hrs by broth microdilution-based checkerboard titration assay; assay type: functional
Staphylococcus aureus [13] = assay: Synergistic antibacterial activity against methicillin-resistant Staphylococcus aureus USA300 in presence of sulfamethoxazole after 20 hrs by broth microdilution-based checkerboard titration assay; assay type: functional
Staphylococcus aureus [14] = assay: Potentiation of sulfamethoxazole-mediated antibacterial activity against hospital-associated methicillin-resistant Staphylococcus aureus COL assessed as sulfamethoxazole MIC after 20 hrs by CLSI microdilution assay (reference value: 200 microg/ml); assay type: functional
Staphylococcus aureus [15] = assay: Synergistic antibacterial activity against methicillin-resistant Staphylococcus aureus USA300 assessed as fractional inhibitory concentration index in presence of sulfamethoxazole after 18 hrs by broth microdilution-based checkerboard titration assay; assay type: functional
Staphylococcus aureus [16] = assay: Synergistic antibacterial activity against hospital-associated methicillin-resistant Staphylococcus aureus COL assessed as fractional inhibitory concentration index in presence of sulfamethoxazole after 18 hrs by broth microdilution-based checkerboard titration assay; assay type: functional
Staphylococcus aureus [17] = assay: Potentiation of sulfamethoxazole-mediated antibacterial activity against methicillin-susceptible Staphylococcus aureus ATCC 29213 assessed as sulfamethoxazole MIC after 20 hrs by CLSI microdilution assay (reference value: 100 microg/ml); assay type: functional; details: ATCC 29213, 20 h
Staphylococcus aureus [18] = assay: Synergistic antibacterial activity against methicillin-susceptible Staphylococcus aureus ATCC 29213 in presence of sulfamethoxazole after 20 hrs by broth microdilution-based checkerboard titration assay; assay type: functional

Structure (SMILES)	MIC (Staphylococcus aureus [1])	MBC (Staphylococcus aureus [2])	IC50 (A549)	MBC (Staphylococcus aureus [3])	MIC (Staphylococcus aureus [4])	zone of inhibition at 5 µg/disc (Staphylococcus aureus [5])	zone of inhibition at 5 µg/disc (Staphylococcus aureus [6])	zone of inhibition at 5 µg/disc (Staphylococcus aureus [7])	MBC (Staphylococcus aureus [8])	MIC (Staphylococcus aureus [9])	MIC (Staphylococcus aureus [10])	FIC (Staphylococcus aureus [11])	fractional inhibitory concentration index (FICI) (Staphylococcus aureus [12])	FIC (Staphylococcus aureus [13])	MIC (Staphylococcus aureus [14])	fractional inhibitory concentration index (FICI) (Staphylococcus aureus [15])	fractional inhibitory concentration index (FICI) (Staphylococcus aureus [16])	MIC (Staphylococcus aureus [17])	FIC (Staphylococcus aureus [18])
COc1ccc(Cc2cnc(N)nc2N)cc1OC [DIAVERIDINE]	10 µg/mL (≈ 38.4 µM)	5 µg/mL (≈ 19.2 µM)	> 1000 µM	10 µg/mL (≈ 38.4 µM)	5 µg/mL (≈ 19.2 µM)	6 mm	8.81 mm	6 mm	20 µg/mL (≈ 76.8 µM)	5 µg/mL (≈ 19.2 µM)	–	–	–	–	–	–	–	–	–
COc1cc(Cc2cnc(N)nc2N)cc(I)c1OC	2.5 µg/mL (≈ 6.47 µM)	1.25 µg/mL (≈ 3.24 µM)	266 µM	1.25 µg/mL (≈ 3.24 µM)	1.25 µg/mL (≈ 3.24 µM)	22.8 mm	21 mm	6 mm	5 µg/mL (≈ 12.9 µM)	1.25 µg/mL (≈ 3.24 µM)	6.25 µg/mL	0.06	0.09	0.06	12.5 µg/mL	0.12	0.12	3.13 µg/mL	0.03
COc1cc(Cc2cnc(N)nc2N)cc(OC)c1OC [TRIMETHOPRIM]	5 µg/mL (≈ 17.2 µM)	1.25 µg/mL (≈ 4.31 µM)	–	2.5 µg/mL (≈ 8.61 µM)	1.25 µg/mL (≈ 4.31 µM)	22.8 mm	20.2 mm	6 mm	10 µg/mL (≈ 34.4 µM)	1.25 µg/mL (≈ 4.31 µM)	6.25 µg/mL	0.06	0.12	0.06	12.5 µg/mL	0.12	0.12	6.25 µg/mL	0.06

Source: ChEMBL document CHEMBL4270522, “Halogenated trimethoprim derivatives as multidrug-resistant Staphylococcus aureus therapeutics” (Bioorg Med Chem, 2018)
